According to ChEMBL document CHEMBL4350999, “Enhanced tumor retention of NTSR1-targeted agents by employing a hydrophilic cysteine cathepsin inhibitor” (Eur J Med Chem, 2019):
Active and inactive are the calls of the source. The calls are words filed in the database; no cut-off is given here.

Key:
[1] = Drug retention in human HT-29 cells assessed as increase in mean fluorescence intensity at 5 uM incubated for 2 hrs and measured at 24 hrs using natEu labelled compound by lysotracker green staining based confocal microscopic analysis; format: ADME, cell-based; settings: ht-29, 2 h
Procedure, shortened: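 HT-29 cells (1.25 × 10^5/well) loaded with natEu conjugate (5 μM), washed, then chased in fresh medium up to 24 h. Lysotracker Green (100 nM) applied 2 h before each read; cells fixed and imaged confocally at 405/488 nm. Per-cell mean fluorescence and Lysotracker co-localization quantified.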

[2] = Drug retention in liver lysates of mouse xenografted with human HT-29 cells assessed as macromolecule associated radioactivity at 29.6 MBq measured after 72 hrs using 177Lu labelled compound by gamma counter analysis relative to control; format: ADME, tissue-based; settings: in vivo
Procedure, shortened: (§1)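 HT-29 xenograft mice given 800 μCi (29.6 MBq) 177Lu conjugate i.v. and killed at 72 h. Tumor, liver and kidney homogenized in RIPA with protease inhibitor and supernatants run on SDS-PAGE autoradiography. Other supernatant aliquots filtered through 10 kDa MWCO devices to give the % macromolecule-associated radioactivity; n = 3.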

[3] = Drug retention in kidney lysates of mouse xenografted with human HT-29 cells assessed as macromolecule associated radioactivity at 29.6 MBq measured after 72 hrs using 177Lu labelled compound by gamma counter analysis relative to control; format: ADME, tissue-based; settings: in vivo; procedure, shortened: as §1
[4] = Drug uptake in large intestine of SCID mouse xenografted with human HT-29 cells using 177Lu labelled compound at 0.37 MBq/mouse, iv co-treated with D-lysine at 40 mg/kg measured at 24 hrs by gamma counter analysis; format: ADME, organism-based; settings: in vivo
Procedure, shortened: (§2)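 Female SCID mice bore s.c. HT-29 xenografts (5 × 10^6 cells in Matrigel, about 80 mm3). D-lysine 40 mg/kg was co-injected i.v. with 10 μCi (0.37 MBq) of purified 177Lu-conjugate. Tissues were harvested at 24 h, weighed and gamma-counted, reported as %ID/g; mean ± SD, n = 5.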

[5] = Drug uptake in muscle of SCID mouse xenografted with human HT-29 cells using 177Lu labelled compound at 0.37 MBq/mouse, iv co-treated with D-lysine at 40 mg/kg measured at 24 hrs by gamma counter analysis; format: ADME, organism-based, Muscle tissue; settings: in vivo; procedure, shortened: as §2
[6] = Ratio of drug uptake in SCID mouse xenograted with human HT-29 cells assessed as tumour retention to drug uptake in large intestine of SCID mouse xenografted with human HT-29 cells cotreated with D-lysine at 40 mg/kg measured after 24 hrs using 177Lu labelled compound; format: ADME, organism-based, Tumor/Large intestine; settings: in vivo
Procedure, shortened: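 Female SCID mice (5 weeks old) carried subcutaneous flank HT-29 xenografts (5 × 10^6 cells in Matrigel), used at about 80 mm3. They received 10 μCi (0.37 MBq) of purified 177Lu-labelled conjugate i.v. by tail vein, with D-lysine 40 mg/kg co-injected. At 24 h p.i., tissues were excised, weighed and gamma-counted, and %ID/g and tumour-to-tissue ratios were calculated (n = 5).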

[7] = Drug retention in liver of mouse xenografted with human HT-29 cells assessed as tissue-conjugate adduct formation at 29.6 MBq co-treated with D-lysine at 40 mg/kg measured after 72 hrs using 177Lu labelled compound by SDS-PAGE analysis; format: ADME, organism-based; settings: in vivo
[8] = Drug uptake in pancreas of SCID mouse xenografted with human HT-29 cells pretreated for 1 hr with colchicine at 1 mg/kg, ip followed by 177Lu labelled compound at 0.37 MBq/mouse, iv measured at 24 hrs by gamma counter analysis; format: ADME, organism-based; settings: in vivo
Procedure, shortened: (§3)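 HT-29 flank xenografts in female SCID mice (5 × 10^6 cells in Matrigel, about 80 mm3). Colchicine 1 mg/kg was given i.p. before a tail-vein injection of 10 μCi (0.37 MBq) of purified 177Lu-conjugate. Tissues were taken at 24 h, weighed and gamma-counted as %ID/g; mean ± SD, n = 5.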

[9] = Drug uptake in kidney of SCID mouse xenografted with human HT-29 cells pretreated for 1 hr with colchicine at 1 mg/kg, ip followed by 177Lu labelled compound at 0.37 MBq/mouse, iv measured at 24 hrs by gamma counter analysis; format: ADME, organism-based; settings: in vivo; procedure, shortened: as §3
Cathepsin B [10] = biological target: T1, Cathepsin B (Homo sapiens, UniProt P07858); test: Binding affinity to cathepsin B in human HT-29 cells assessed as intracellular adduct formation at 0.74 MBq incubated for 4 hrs in presence of E-64 using 177Lu labelled compound by SDS-PAGE analysis; format: cell-based; parameters: dose or concentration left out as unconfirmed
Procedure, shortened: (§4)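 HT-29 cells (1 × 10^6/well) incubated 4 h at 37 °C with 177Lu conjugate (20 μCi, 0.74 MBq) in 1 mL medium, with or without E-64 (10 μM) or NTSR1 peptide N1 (20 μM). Cells washed and refed; at set times cells pooled, RIPA-lysed with protease inhibitor. Lysates heated 85 °C 2 min, run on 16% tris-glycine SDS-PAGE, and phosphor autoradiography taken after 72 h exposure.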

[11] = Drug retention in liver lysates of mouse xenografted with human HT-29 cells assessed as macromolecule associated radioactivity at 29.6 MBq co-treated with D-lysine measured after 72 hrs using 177Lu labelled compound by gamma counter analysis relative to control; format: ADME, tissue-based; settings: in vivo
Cathepsin B [12] = biological target: T1, Cathepsin B; test: Binding affinity to human liver cathepsin B assessed as protein-conjugate adduct formation at 0.74 MBq incubated for 30 mins in presence of E-64 using 177Lu labelled compound by SDS-PAGE analysis; settings: 0.74 M
Procedure, shortened: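 Purified human liver CatB or CatL (3 nM) in 50 mM sodium acetate/1 mM EDTA pH 5.0 incubated 30 min with 177Lu conjugate (500,000 cpm) in Tris/MgCl2/DTT buffer pH 5.5, alone or with E-64 (10 μM) or N1 (20 μM). Mixtures heated 85 °C 2 min, run on 16% tris-glycine gel at 110 V for 90 min, and read by phosphor autoradiography.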

[13] = Drug uptake in SCID mouse xenografted with human HT-29 cells assessed as tumour retention using 177Lu labelled compound at 0.37 MBq/mouse, iv co-treated with D-lysine at 40 mg/kg measured at 24 hrs by gamma counter analysis; format: ADME, organism-based; settings: in vivo
Procedure, shortened: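 Female SCID mice bearing s.c. flank HT-29 xenografts (5 × 10^6 cells in Matrigel, ~80 mm3). Given 10 μCi (0.37 MBq) 177Lu conjugate i.v. by tail vein; groups sacrificed at 4, 24, 72 h. Tissues weighed and gamma-counted as %ID/g, excretion as %ID; n = 5, mean ± SD. Blocking arms: colchicine 1 mg/kg i.p. beforehand, or D-lysine 40 mg/kg co-injected.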

Procathepsin L = Procathepsin L (Homo sapiens, UniProt P07711); test: Binding affinity to cathepsin L in human HT-29 cells assessed as intracellular adduct formation at 0.74 MBq incubated for 4 hrs in presence of E-64 using 177Lu labelled compound by SDS-PAGE analysis; format: cell-based; parameters: dose or concentration left out as unconfirmed; procedure, shortened: as §4
Procathepsin L, sequence (P07711 114-333 limits assumed): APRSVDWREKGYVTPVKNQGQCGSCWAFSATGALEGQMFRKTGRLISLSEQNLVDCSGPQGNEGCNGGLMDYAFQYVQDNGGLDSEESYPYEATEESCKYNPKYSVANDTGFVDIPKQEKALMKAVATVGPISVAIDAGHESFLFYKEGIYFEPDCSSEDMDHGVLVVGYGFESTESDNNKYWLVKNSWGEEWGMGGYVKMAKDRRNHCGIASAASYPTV

[14] = Drug uptake in stomach of SCID mouse xenografted with human HT-29 cells pretreated for 1 hr with colchicine at 1 mg/kg, ip followed by 177Lu labelled compound at 0.37 MBq/mouse, iv measured at 24 hrs by gamma counter analysis; format: ADME, organism-based; settings: in vivo
Procedure, shortened: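 HT-29 xenograft SCID mice pretreated with colchicine 1 mg/kg i.p., then given 177Lu conjugate i.v. at 10 μCi (0.37 MBq)/mouse. Tissues excised at 24 h, weighed and gamma counted for %ID/g (n = 5, mean ± SD).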

Structure (SMILES): Cc1cc(O)cc(C)c1C[C@H](NC(=O)[C@@H]1CCCN1C(=O)[C@H](CCCNC(=N)N)NC(=O)[C@H](CCCNC(=N)N)N(C)C(=O)[C@@H]1CCCN1C(=O)[C@H](CCCCN)NC(=O)[C@@H](CO)NC(=O)[C@@H](CO)NC(=O)[C@@H](CO)NC(=O)[C@H](Cc1cn(CCNC(=O)[C@H](CCCNC(=N)N)NC(=O)[C@H](CC(C)C)NC(=O)C2OC2C(=O)O)nn1)NC(=O)CN1CCN(CC(=O)O)CCN(CC(=O)O)CCN(CC(=O)O)CC1)C(=O)N[C@H](C(=O)N[C@@H](CC(C)C)C(=O)O)C(C)(C)C (stereo not given in full)
- Drug uptake [1]: Active
- Drug uptake [2]: 80%
- Drug uptake [3]: 80%
- Drug uptake [4]: 0.8 % ID/g
- Drug uptake [5]: 0.07 % ID/g
- Ratio [6]: 8
- Drug uptake [7]: Not Active
- Drug uptake [8]: 0.7 % ID/g
- Drug uptake [9]: 26 % ID/g
- Activity (Cathepsin B [10]): Active
- Drug uptake [11]: 80%
- Activity (Cathepsin B [12]): inactive
- Drug uptake [13]: 6 % ID/g
- Activity (Procathepsin L): Active
- Drug uptake [14]: 0.29 % ID/g
